Activity calls are given as the source filed them. The rule behind the calls is not given here.
Assays:
Cannabinoid receptor 2 [1] = biological target: T1, Cannabinoid receptor 2 (Homo sapiens, UniProt P34972); assay: Agonist activity at human CB2 receptor expressed in CHO cell membranes after 90 mins by [35S]GTPgammaS binding assay relative to control; format: functional
In short: (§1)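 Membranes (5 µg) of hCB2-expressing cells in 50 mM Tris-HCl, 3 mM MgCl₂, 0.2 mM EDTA, 100 mM NaCl, 0.5% fatty acid-free BSA, pH 7.4, with 10 µM GDP and 0.1 nM [³⁵S]GTPγS. Kept on ice, started by vehicle or compound, 90 min at 30 °C. Nonspecific binding with 10 µM GTPγS. Filtered on GF/B, radioactivity counted. At least three experiments in triplicate, mean ± SD.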

[2] = biological target: T2, Monoacylglycerol lipase ABHD6 (Homo sapiens, UniProt Q9BV23); assay: Inhibition of human ABHD6 expressed in HEK293 cells using 2-OG as substrate preincubated for 30 mins followed by substrate addition and measured after 5 mins by liquid scintillation spectroscopic method; format: cell-based
T2 sequence (Q9BV23 whole entry): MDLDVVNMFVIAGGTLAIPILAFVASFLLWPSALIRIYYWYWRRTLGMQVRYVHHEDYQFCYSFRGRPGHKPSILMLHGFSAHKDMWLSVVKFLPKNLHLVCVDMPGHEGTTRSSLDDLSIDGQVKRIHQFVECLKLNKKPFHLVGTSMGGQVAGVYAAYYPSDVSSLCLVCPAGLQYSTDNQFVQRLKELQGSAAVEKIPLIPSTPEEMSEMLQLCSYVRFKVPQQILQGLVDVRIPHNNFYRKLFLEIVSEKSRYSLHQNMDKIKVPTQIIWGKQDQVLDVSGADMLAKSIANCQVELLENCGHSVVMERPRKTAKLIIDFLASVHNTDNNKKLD
In short: (§2)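 Homogenate (40 µg) of HEK293 cells stably transfected with hABHD6 or hABHD12, compound preincubated 30 min at 37 °C in […], 0.1% BSA, pH 7.6. DMSO vehicle; WWL70 10 µM or THL 20 µM as positive controls. 10 µM 2-OG added for 5 min at 37 °C, stopped with CHCl₃:MeOH. Aqueous phase counted; no-enzyme blanks and non-transfected HEK293 hydrolysis subtracted.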

Homo sapiens = species: Homo sapiens; assay: Selectivity ratio of Ki for human CB1 receptor to Ki for human CB2 receptor
In short: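 Membranes expressing hCB1 or hCB2 (stably transfected CHO) in 50 mM Tris-HCl, 2.5 mM EDTA, 5 mM MgCl₂, 0.5% fatty acid-free BSA, pH 7.4. Incubated with compound and 0.5 nM [³H]CP55,940 for 90 min at 30 °C. Nonspecific binding with 10 µM […]. GF/B filtration, radioactivity counted, Ki derived. Mean ± SD, at least 3 experiments in triplicate.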

[3] = biological target: T3, Lysophosphatidylserine lipase ABHD12 (Homo sapiens, UniProt Q8N2K0); assay: Inhibition of human ABHD12 expressed in HEK293 cells using 2-OG as substrate preincubated for 30 mins followed by substrate addition and measured after 5 mins by liquid scintillation spectroscopic method; format: cell-based; in short: as §2
T3 sequence (Q8N2K0 whole entry): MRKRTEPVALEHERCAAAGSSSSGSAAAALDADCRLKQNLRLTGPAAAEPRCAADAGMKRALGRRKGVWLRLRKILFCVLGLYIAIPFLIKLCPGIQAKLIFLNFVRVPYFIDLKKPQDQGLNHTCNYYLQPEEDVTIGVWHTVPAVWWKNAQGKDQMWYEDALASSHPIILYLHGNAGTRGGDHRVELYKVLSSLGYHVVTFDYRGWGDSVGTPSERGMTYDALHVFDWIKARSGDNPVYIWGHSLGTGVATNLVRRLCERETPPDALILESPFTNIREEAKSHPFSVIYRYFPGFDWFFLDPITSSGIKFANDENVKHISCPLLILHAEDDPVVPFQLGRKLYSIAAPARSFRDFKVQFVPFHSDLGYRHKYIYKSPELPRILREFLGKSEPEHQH

U-937 [4] = assay: Cytotoxicity against human U937 cells assessed as decrease in cell viability at 0.6 to 40 uM after 48 hrs by MTT assay; format: functional, cell-based
In short: (§3)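 U251MG (EMEM, 10% FBS) or U937 (RPMI 1640, 10% FBS) cells plated at 4x10³/well for 24h, then exposed to compounds (0–40 µM) for 48 h at 37°C. MTT reduction, formazan read at 595 nm. Viability as % of untreated control. Five independent experiments in triplicate, mean ± SD, ANOVA with Bonferroni.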

[5] = biological target: T4, Fatty-acid amide hydrolase 1 (Homo sapiens, UniProt O00519); assay: Inhibition of FAAH in human U937 cells using AEA containing [ethanolamine-1-3H]AEA as substrate preincubated for 30 mins followed by substrate addition and measured after 15 mins by liquid scintillation spectroscopic method; format: cell-based
T4 sequence (O00519 whole entry): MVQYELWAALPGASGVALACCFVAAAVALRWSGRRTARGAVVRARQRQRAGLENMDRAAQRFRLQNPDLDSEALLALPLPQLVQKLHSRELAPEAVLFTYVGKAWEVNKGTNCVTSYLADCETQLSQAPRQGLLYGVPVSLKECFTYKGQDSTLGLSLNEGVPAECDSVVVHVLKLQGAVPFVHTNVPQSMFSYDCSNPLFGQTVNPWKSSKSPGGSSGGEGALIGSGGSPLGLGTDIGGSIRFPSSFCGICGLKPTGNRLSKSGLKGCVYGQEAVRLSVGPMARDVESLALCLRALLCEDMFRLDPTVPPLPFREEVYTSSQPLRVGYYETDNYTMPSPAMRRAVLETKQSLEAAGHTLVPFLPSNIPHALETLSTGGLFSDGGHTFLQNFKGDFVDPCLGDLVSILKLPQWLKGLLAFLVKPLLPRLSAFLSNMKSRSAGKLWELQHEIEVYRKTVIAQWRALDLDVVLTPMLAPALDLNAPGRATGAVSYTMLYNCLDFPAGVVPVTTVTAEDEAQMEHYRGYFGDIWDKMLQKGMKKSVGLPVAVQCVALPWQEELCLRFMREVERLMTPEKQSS
In short: (§4)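 U937 cell homogenate (100 µg) in 10 mM Tris-HCl, 1 mM EDTA, pH 8, 0.1% fatty acid-free BSA. Compound at 10 µM screening concentration, 30 min at 37 °C. FAAH: 100 nM AEA with 1 nM [³H]AEA tracer. MAGL: 1 µM 2-OG with 1 nM tritiated tracer. Both 15 min at 37 °C, stopped with CHCl₃:MeOH (1:1), aqueous phase counted.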

Cannabinoid receptor 2 [6] = biological target: T1, Cannabinoid receptor 2; assay: Agonist activity at human CB2 receptor expressed in CHO cell membranes after 90 mins by [35S]GTPgammaS binding assay; format: functional; in short: as §1
Cannabinoid receptor 1 [7] = biological target: T5, Cannabinoid receptor 1 (Homo sapiens, UniProt P21554); assay: Agonist activity at human CB1 receptor expressed in CHO cell membranes after 90 mins by [35S]GTPgammaS binding assay; format: functional, cell-based
U-251 = assay: Cytotoxicity against human U251MG cells assessed as decrease in cell viability at 0.6 to 40 uM after 48 hrs by MTT assay; format: functional, cell-based; in short: as §3
Cannabinoid receptor 2 [8] = biological target: T1, Cannabinoid receptor 2; assay: Displacement of [3H]-CP55940 from human CB2 receptor expressed in CHO cell membranes after 90 mins
In short: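 Membranes expressing hCB1 or hCB2 (stably transfected CHO) in 50 mM Tris-HCl, 2.5 mM EDTA, 5 mM MgCl₂, 0.5% fatty acid-free BSA, pH 7.4. Nonspecific binding with 10 µM […]. GF/B filtration, radioactivity counted, Ki derived. Mean ± SD, at least 3 experiments in triplicate.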

Monoglyceride lipase = biological target: T6, Monoglyceride lipase (Homo sapiens, UniProt Q99685); assay: Inhibition of MAGL in human U937 cells using 2-OG containing […] as substrate preincubated for 30 mins followed by substrate addition and measured after 15 mins by liquid scintillation spectroscopic method; format: cell-based; in short: as §4
T6 sequence (Q99685 whole entry): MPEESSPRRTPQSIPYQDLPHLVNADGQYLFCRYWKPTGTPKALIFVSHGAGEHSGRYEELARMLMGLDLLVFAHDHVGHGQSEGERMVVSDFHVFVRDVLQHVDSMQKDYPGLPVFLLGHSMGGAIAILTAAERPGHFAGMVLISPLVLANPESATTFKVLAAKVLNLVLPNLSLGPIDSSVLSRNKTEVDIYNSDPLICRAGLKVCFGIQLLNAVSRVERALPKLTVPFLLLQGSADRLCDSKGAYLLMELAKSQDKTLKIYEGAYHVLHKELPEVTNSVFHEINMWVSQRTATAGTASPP

Cannabinoid receptor 1 [9] = biological target: T5, Cannabinoid receptor 1; assay: Displacement of [3H]-CP55940 from human CB1 receptor expressed in CHO cell membranes after 90 mins
U-937 [10] = assay: Inhibition of [ethanolamine-1-3H]AEA/unlabeled AEA uptake in human U937 cells preincubated for 15 mins followed by [ethanolamine-1-3H]AEA/unlabeled AEA addition and measured after 15 mins by scintillation counting method; format: functional, cell-based
In short: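 Intact U937 cells (0.5x10⁶ per sample) in RPMI, preincubated with compound for 15 min at 37 °C. Then 1 nM [ethanolamine-1-³H]AEA plus unlabeled AEA (final 100 nM) added for 15 min. Stopped by rapid filtration and ice-cold PBS/1% BSA washes, radioactivity counted. At least three experiments in triplicate, mean ± SD.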

T5 sequence (P21554 whole entry): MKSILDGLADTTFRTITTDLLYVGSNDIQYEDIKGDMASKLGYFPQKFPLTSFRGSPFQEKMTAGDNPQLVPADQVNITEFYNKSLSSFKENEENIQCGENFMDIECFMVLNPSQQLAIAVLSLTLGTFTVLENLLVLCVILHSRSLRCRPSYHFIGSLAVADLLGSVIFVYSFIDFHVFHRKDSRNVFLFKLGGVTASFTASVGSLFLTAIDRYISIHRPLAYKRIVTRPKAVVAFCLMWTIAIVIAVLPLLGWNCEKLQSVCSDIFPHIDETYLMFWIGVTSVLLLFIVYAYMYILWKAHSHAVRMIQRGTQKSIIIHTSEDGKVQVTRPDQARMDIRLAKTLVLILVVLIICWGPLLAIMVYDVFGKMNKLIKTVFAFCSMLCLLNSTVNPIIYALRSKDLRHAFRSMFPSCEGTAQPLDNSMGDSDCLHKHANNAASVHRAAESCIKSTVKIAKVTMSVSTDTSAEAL
T1 sequence (P34972 whole entry): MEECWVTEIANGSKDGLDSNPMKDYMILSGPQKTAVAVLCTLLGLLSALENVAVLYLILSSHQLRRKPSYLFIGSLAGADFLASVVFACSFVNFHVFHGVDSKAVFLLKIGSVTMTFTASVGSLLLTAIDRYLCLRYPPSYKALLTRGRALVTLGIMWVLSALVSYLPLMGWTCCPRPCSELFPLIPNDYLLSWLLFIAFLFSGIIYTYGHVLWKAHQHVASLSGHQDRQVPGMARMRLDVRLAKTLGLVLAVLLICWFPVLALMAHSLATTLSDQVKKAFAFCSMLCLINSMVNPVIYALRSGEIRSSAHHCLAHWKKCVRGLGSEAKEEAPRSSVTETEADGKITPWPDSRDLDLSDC

SMILES	Emax (Cannabinoid receptor 2 [1]) [%]	IC50 [2] [µM]	Ratio Ki (Homo sapiens)	IC50 [3] [µM]	Activity (U-937 [4])	IC50 [5] [µM]	EC50 (Cannabinoid receptor 2 [6]) [µM]	EC50 (Cannabinoid receptor 1 [7]) [µM]	Activity (U-251)	Ki (Cannabinoid receptor 2 [8]) [µM]	IC50 (Monoglyceride lipase) [µM]	Ki (Cannabinoid receptor 1 [9]) [µM]	IC50 (U-937 [10]) [µM]
CCCCCCC(C)(C)c1ccc([C@@H]2C[C@H](O)CC[C@H]2CCCO)c(O)c1	196												
Cc1c(-c2ccccc2)cn(Cc2ccc(F)cc2)c(=O)c1C(=O)NC1CCCCCC1	39	> 10	2 to 54	2.5	Active	0.07	0.012	0.237	inactive	0.0069	> 10	0.0231	
COc1ccc(-c2cc(C(=O)NC3CCCCCC3)c(=O)n(Cc3ccc(F)cc3)c2)cc1					Active				inactive				
O=C(NC1CCCCCC1)c1c(-c2ccccc2)ccn(Cc2ccc(F)cc2)c1=O	134	> 10	2 to 54	> 10	Active	> 10	0.501		inactive	0.187	> 10	> 10	> 10
COc1ccc(-c2cn(Cc3ccc(F)cc3)c(=O)c(C(=O)NC3CCCCCC3)c2-c2ccccc2)cc1		> 10	2 to 54	> 10		> 10				> 10	> 10	> 10	> 10
Cc1ccnc(OCc2ccc(F)cc2)c1C(=O)NC1CCCCCC1	127	> 10	2 to 54	> 10	Active	> 10	0.031	0.229	inactive	0.0463	> 10	0.131	0.58
COc1ccc(-c2ccn(Cc3ccc(F)cc3)c(=O)c2C(=O)NC2CCCCCC2)cc1		> 10	2 to 54	> 10		> 10				> 10	> 10	> 10	> 10
O=C(NC1CCCCCC1)c1c(-c2ccccc2)c(-c2ccccc2)cn(Cc2ccc(F)cc2)c1=O		> 10	2 to 54	> 10		> 10				> 10	> 10	> 10	> 10
COc1ccc(C(=O)c2c(C)n(CCN3CCOCC3)c3cc(I)ccc23)cc1	35						0.167						
COc1ccc(-c2c(Br)cn(Cc3ccc(F)cc3)c(=O)c2C(=O)NC2CCCCCC2)cc1		> 10	2 to 54	> 10		> 10				> 10	> 10	> 10	> 10
O=C(NC1CCCCCC1)c1c(-c2ccccc2)c(Br)cn(Cc2ccc(F)cc2)c1=O	176	3	2 to 54	> 10		> 10	0.316			0.437	> 10	> 10	> 10

From ChEMBL document CHEMBL4152271, “Polypharmacological profile of 1,2-dihydro-2-oxo-pyridine-3-carboxamides in the endocannabinoid system” (Eur J Med Chem, 2018)
